These results are taken from ChEMBL document CHEMBL1123629, “Resolution, absolute configuration, and cholinergic enantioselectivity of (-)- and (+)-c-2-methyl-r-5-[(dimethylamino)methyl]-1,3-oxathiolane t-3-oxide methiodide and related sulfones” (1987).

The nature of assay [1]: Eudismic ratio was determined in frog rectus abdominis. It counts as functional, Rectus abdominis muscle.
Assay [2] can be described thus: Eudismic ratio was determined in guinea pig ileum. In kind it is functional.
Assay [3] can be described thus: Equipotent molar ratio(EPMR) between the ED50 of compound and ED50 of carbachol calculated on guinea pig ileum. It counts as functional. The gist of the method: (§1)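 ED50 for test agonist and for carbachol (reference) were obtained by regressing the angular transform of fractional contractile effect against log agonist concentration. Potency is expressed as the equipotent molar ratio, ED50 test/ED50 carbachol. Values below 1 indicate greater potency than carbachol.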

The nature of assay [4]: Equipotent molar ratio(EPMR) between the ED50 of compound and ED50 of carbachol calculated on frog rectus abdominis. It counts as functional, Rectus abdominis muscle. In outline: as §1
A short description of assay [5]: Nicotinic activity on frog rectus abdominis. In kind it is functional, Rectus abdominis muscle.
A short description of assay [6]: Muscarinic selectivity is reported as the EPMR ratio (EPMR Nicotinic/ EPMR Muscarinic). It counts as functional. In outline: (§2)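 Selectivity is computed from nicotinic (frog rectus abdominis) and muscarinic (guinea pig ileum) data as ED50(N)/ED50(M) and as EPMR(N)/EPMR(M). Each ED50 comes from regressing the angular transform of fractional effect on log agonist concentration, with carbachol as the reference.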

The nature of assay [7]: Muscarinic selectivity is reported as the ED50 ratio (ED50 Nicotinic / ED50 Muscarinic). It counts as functional. The gist of the method:
as §2

The species named for assay [8] is Cavia porcellus. The assay can be described thus: Muscarinic activity on guinea pig ileum. It counts as functional.

Molecules are shown by their SMILES.

For the molecule `C[C@H]1O[C@@H](C[N+](C)(C)C)CS1(=O)=O.[I-]`, the Eudismic ratio in assay [1] was 12; in assay [2], 1. Moreover, the EPMR is 170 in assay [3] and 6.5 in assay [4]. In assay [5], the ED50 amounted to 0.033 nM. For the same molecule, the figures for the Selectivity in assay [6] and in assay [7] were 0.04 and 2.1, respectively.

On to `C[C@@H]1O[C@H](C[N+](C)(C)C)CS1(=O)=O.[I-]`, for which the figures for the EPMR in assay [3] and in assay [4] were 168 and 76, respectively. This molecule also came in with an ED50 in assay [8] of 0.000158 nM.

Consider `C[C@@H]1O[C@H](C[N+](C)(C)C)CS1(=O)=O`, for which the figures for the Selectivity in assay [6] and in assay [7] were 0.5 and 24, respectively.

For `C[C@H]1O[C@@H](C[N+](C)(C)C)C[S+]1[O-].[I-]` (mixture of isomers), the EPMR in assay [3] is on record as 1.3; in assay [4] it was 45. The ED50 was 2300 nM in assay [5] and 12.2 nM in assay [8].

For `C[C@H]1O[C@H](C[N+](C)(C)C)C[S+]1[O-].[I-]` (mixture of isomers), the EPMR is 209 in assay [3] and 41 in assay [4]. For the same molecule, the ED50 is 2100 nM in assay [5] and 19.6 nM in assay [8].

Consider `C[C@@H]1O[C@H](C[N+](C)(C)C)CS1(=O)=O.[I-]` (racemic), for which the figures for the EPMR in assay [3] and in assay [4] were 281 and 15, respectively. Besides, in assay [8], the ED50 amounted to 0.000264 nM.

Take `C[C@@H]1O[C@H](C[N+](C)(C)C)CS1(=O)=O` (racemic): the Selectivity in assay [6] is 0.05; in assay [7], 3.

As to `C[C@@H]1O[C@H](C[N+](C)(C)C)C[C@H]1O` (racemic) [MUSCARINE], the EPMR in assay [3] is recorded as 0.8; in assay [4], over 95. For the same molecule, the values for the ED50 in assay [5] and in assay [8] were over 500 and 79.4 nM, respectively.

With `C[N+](C)(C)CCOC(N)=O.[Cl-]` [CARBACHOL], the EPMR in assay [3] and in assay [4] was 1 throughout. The ED50 stood at 5100 nM in assay [5] and 94 nM in assay [8].
